Screening data from PubChem.
In the library only some 3.4% were active in any assay of this set; here they are far more common.
ROMK mod = human ROMK K+ channel modulation, primary screen; P48048; Tet-inducible ROMK, thallium flux fluorescence; actives lie on both sides; B-score at 10 µM; actives 2% (n = 130,000);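 active means signal ratio slope over the read window, or its plate-corrected B-score, at least 3 SD from the plate mean, either direction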;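 further: B-score of the F/F0 ratio slope over 7 to 12 s after thallium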
Redox H2O2 prof = compounds producing H2O2 with reducing agent – biochemical, NIH compound library profiling, artefact control for MLSCN library redox annotation, primary screen; DTT-dependent redox cycling H2O2, phenol red/HRP absorbance; 100% = 100 µM peroxide control, 0% = buffer; activation, % at 10 µM; actives 0.03% (n = 200,000);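 active means activation of at least 50% relative to the plate's high and low controls in the primary single-dose screen; inactive means activation below 50%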;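 further: compound incubated with DTT at 0.8 mM final as the reducing agent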
Mdm2 ligase inh = Mdm2 E3 ligase (human) inhibition; cell-based MDM2 ubiquitination luciferase reporter, 2 h; 0 = plate control, 100 = twice control, blank-subtracted; signal enhancement, % at 5 µM; actives 0.11% (n = 210,000);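 active means signal enhancement of 30% or more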;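 further: luminescence tracks abundance of the self-degrading MDM2-luciferase fusion protein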
Target sequence (Q00987 whole entry, looked up, the tested form may be a part): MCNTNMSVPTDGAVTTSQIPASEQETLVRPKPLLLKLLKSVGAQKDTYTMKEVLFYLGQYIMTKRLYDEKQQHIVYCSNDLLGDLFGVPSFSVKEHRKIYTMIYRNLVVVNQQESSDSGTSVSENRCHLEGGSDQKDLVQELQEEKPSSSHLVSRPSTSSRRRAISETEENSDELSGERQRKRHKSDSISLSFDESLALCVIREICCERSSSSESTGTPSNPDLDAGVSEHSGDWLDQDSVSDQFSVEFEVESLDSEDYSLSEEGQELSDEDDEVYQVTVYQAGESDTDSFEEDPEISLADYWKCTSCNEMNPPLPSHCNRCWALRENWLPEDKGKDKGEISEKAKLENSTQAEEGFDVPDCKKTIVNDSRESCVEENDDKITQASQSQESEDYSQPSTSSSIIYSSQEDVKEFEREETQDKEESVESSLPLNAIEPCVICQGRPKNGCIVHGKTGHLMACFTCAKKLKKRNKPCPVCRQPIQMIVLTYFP
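Assay system: stable mammalian line carrying autodegrading MDM2–luciferase fusion reporter; amount: 2000 cells seeded into each well; buffer or medium: DMEM; benchmarks: plate control and blank wells; signal: luciferase luminescence; timing: 2 h compound exposure at 37 °C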
PKD1 inh = PKD1 (human) kinase inhibition; Q15139; PKD1 kinase fluorescence polarization assay; inhibition, % (concentration not given with the values); actives 0.056% (n = 200,000); AID 797; in the data active means inhibition above about 50%
p97 ATPase inh = human p97 ATPase inhibition; P55072; recombinant p97 ATPase, Kinase-Glo ATP luminescence, 3 h; inhibition, % at 8 µM; actives 0.42% (n = 220,000); AID 1481; in the data active means inhibition above about 15%
KCC2 mod = KCC2 (human) Cl- transport modulation; B-score of Tl+ flux slope (higher = more flux/activation; lower = inhibition) at 10 µM; Q9H2X9; actives 2.2% (n = 190,000); KCC2 cells, thallium flux FluoZin-2 fluorescence;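 active means thallium flux slope and its plate-corrected score both differing from the plate sample mean at a set confidence after two filtering rounds, in either direction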;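 further: slope of fluorescence scaled to starting intensity during 10 to 20 s after thallium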
ROMK retest = retested hit modulating human ROMK potassium channel; normalized thallium flux (F/F0 slope) at 10 µM; ROMK thallium flux, fluorescence ratio; hits give low values; actives 54% (n = 3,000); shares compounds with ROMK mod;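 active means Flux at 10 µM at least 3 SD below or above vehicle control mean in one or both replicates; inconclusive means no clear call, values can overlap the other calls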
Each line names hits and unclear results; the compound was inactive in the other large screens (follow-up assays come after a bar, where shown); ! = not active in a repeat.

C=CCC(C)(NCc1ccccc1)c1ccccc1 (stereo not given)	none (no result: ROMK mod, KCC2 mod)
CCN1CCN(C(=O)/C(C#N)=C/c2ccc(OC(F)F)cc2)CC1	ROMK mod -3.6 | ROMK retest 0.047
COc1ccc(S(=O)(=O)N2CCC(C(=O)Nc3cccc(C(C)=O)c3)CC2)cc1C	none (no result: ROMK mod, KCC2 mod)
O=C(O)c1ccc(-c2nc(-c3cccc(C(F)(F)F)c3)cs2)cc1	ROMK mod 3.1 | ROMK retest inactive
Cc1ccc(C(=O)N2CCN(c3ccc([N+](=O)[O-])c(NCc4cccnc4)c3)CC2)cc1	none
Cc1ccc2cc3c(N)c(C(=O)N4CC(=O)Nc5ccccc54)sc3nc2c1	none (no result: ROMK mod) | ROMK retest 0.046
CSc1nc(C)cc(OCC(=O)N/N=C/c2ccccc2O)n1	ROMK mod 2.9 | ROMK retest inactive
CCn1cc(-c2nnnn2-c2ccc(Cl)cc2)c(=O)c2ccccc21	none
COc1ccc(NC(=O)CSc2cc(C(=O)c3nccn3C)c3ccccc3n2)cc1	none
O=C(NCc1ccco1)c1cccc(F)c1	none (no result: ROMK mod)
CC1CCC(C(C)C)C(OCC(O)CNC(C)c2ccccc2)C1 (stereo not given)	none
O=C(COc1ncnc2ccccc12)NC1CCS(=O)(=O)C1 (stereo not given)	none (no result: ROMK mod, KCC2 mod)
CN(C)c1nc(Oc2ccc(C(=O)OCC(=O)Nc3ccccc3)cc2)nc(N(C)C)n1	none (no result: ROMK mod) | ROMK retest inactive
Cc1sc2nc(SCC(=O)NCc3ccco3)n(C)c(=O)c2c1C	none (no result: ROMK mod)
O=C(Nc1ccccc1)c1ccc(-c2ccc(F)cc2)s1	none
CCN1CCN(C(=O)c2ccc3c(=O)n(CCC4=CCCCC4)c(=O)[nH]c3c2)CC1	none (no result: ROMK mod)
COC(=O)N/N=C/c1cc(C)n(-c2ccc(Br)cc2)c1C	none (no result: ROMK mod, Redox H2O2 prof, PKD1 inh, KCC2 mod) | ROMK retest inactive
CC(C)c1cc(C(=O)O)c2ccccc2n1	none (no result: ROMK mod, Redox H2O2 prof, Mdm2 ligase inh, PKD1 inh)
CS(=O)(=O)n1nc(OC(=O)c2cccc3ccccc23)cc1N	none (no result: KCC2 mod)
CN(c1ccccc1C(N)=O)S(=O)(=O)c1ccccc1	none
CC1CCc2cc(F)ccc2N1C(=O)CCl (stereo not given)	ROMK mod -4.3 | ROMK retest 0.048
CC(C)Cc1cc(C(=O)N2CCN(C(c3ccccc3)c3ccccc3)CC2)no1	none (no result: ROMK mod) | ROMK retest 0.062
CCOC(=O)c1ccc2[nH]c3c(c2c1)CCCC3C(=O)OCC (stereo not given)	none (no result: ROMK mod)
Cn1cnnc1SCc1ccc(C(=O)N=Nc2c(O)n(Cc3ccc(Cl)cc3)c3ccccc23)cc1	ROMK mod -2.2 | ROMK retest 0.065
O=C(N/N=C/c1ccc(O)cc1)c1cc(C23CC4CC(CC(C4)C2)C3)[nH]n1	none (no result: ROMK mod, Redox H2O2 prof, PKD1 inh) | ROMK retest inactive
Cc1ccc(NC2=NCC(=O)N2Cc2ccc3c(c2)OCO3)c(C)c1	none (no result: ROMK mod)
O=C(CCCn1c(=S)[nH]c2ccc(Br)cc2c1=O)NCC1CCCO1 (stereo not given)	none (no result: ROMK mod, KCC2 mod)
Cc1ccc(/C=C2/C(=O)ON=C2c2ccccc2)o1	none (no result: ROMK mod, Redox H2O2 prof, PKD1 inh) | ROMK retest 0.04
S=c1[nH]nc(COc2cccc3ccccc23)n1Cc1ccccc1	none (no result: ROMK mod, Redox H2O2 prof, PKD1 inh)
O=C(Nc1nn(Cc2ccc(Cl)cc2)cc1Br)c1ccc(COc2ccccc2Cl)o1	none
Oc1ccc2cc(Br)ccc2c1CN1CCCC1	none | ROMK retest 0.064
CN(Cc1cc(-c2ccccc2)on1)C(=O)c1cc(COc2c(F)cccc2F)on1	none (no result: KCC2 mod)
O=C(Nc1ccc(S(=O)(=O)N2CCCCC2)cc1)c1ccc(CN2CCOCC2)cc1	none (no result: ROMK mod) | ROMK retest 0.059
CCN(CC)S(=O)(=O)c1ccc(C(=O)Nc2nnc(-c3ccco3)o2)cc1	none
Cc1cccc2sc(N(CCCN(C)C)C(=O)CCc3ccccc3)nc12	ROMK mod -2.1 | ROMK retest 0.064
O=C(Nc1ccc(Cl)cc1)N1N=CCC1c1ccccc1 (stereo not given)	ROMK mod -3.1 (no result: Redox H2O2 prof, PKD1 inh) | ROMK retest 0.064
Oc1cc(Br)ccc1C=Nc1ccc(N2CCCCC2)cc1	none (no result: ROMK mod, Redox H2O2 prof, PKD1 inh) | ROMK retest 0.046
COc1ccc(CNc2nc3ccccc3n2C)c(OC)c1	ROMK mod -7.6 | ROMK retest inactive
O=C(O)c1cc(C(=O)C2CC2)c[nH]1	none
O=C(CCC(=O)Nc1ccccc1)NNS(=O)(=O)c1ccccc1[N+](=O)[O-]	ROMK mod 0.44 | ROMK retest inactive
CCOC(=O)c1ccc2nc(NC(=O)c3ccco3)sc2c1	none (no result: ROMK mod)
O=C1C=C(Nc2ccccc2O)c2ccccc2C1=O	none (no result: ROMK mod)
Cc1ccc(N=Cc2cc(Br)cc(Cl)c2O)cc1	ROMK mod 3.4 | ROMK retest 0.1
CN(C)S(=O)(=O)Oc1cccc(C(=O)Nc2ccc(Cl)cc2)c1	none (no result: ROMK mod) | ROMK retest inactive
O=C(CCc1ccc(Oc2cc([N+](=O)[O-])cc([N+](=O)[O-])c2)cc1)N1CCCCCC1	ROMK mod -2.9 | ROMK retest 0.064
COc1cc(CN2CCCC(CO)(Cc3ccccc3C)C2)cc2c1OCO2 (stereo not given)	none
CCOc1ccccc1N1CCN(C(=O)Nc2cccc(Cl)c2)CC1	ROMK mod -3.1 | ROMK retest inactive
COc1ccc(CCNC(=O)CS(=O)(=O)c2cn(CC(=O)N3CCOCC3)c3ccccc23)cc1OC	none
CCOc1ccccc1N1CCN(C(=O)Nc2ccc(Cl)c(Cl)c2)CC1	none (no result: ROMK mod, KCC2 mod)
O=C(NC1CCCCC1)c1nc2c(nnn2Cc2ccccc2Cl)c(=O)[nH]1	none
CC(OC(=O)c1ccc(S(=O)(=O)NCc2ccco2)cc1)C(=O)Nc1ccc(Cl)cn1 (stereo not given)	none
O=C1C2CCCN2C(c2ccccc2F)N1c1ccc(Cl)cc1 (stereo not given)	ROMK mod 1.5 (no result: KCC2 mod) | ROMK retest inactive
COc1cc(/C=C2/C(=O)ON=C2c2ccccc2)ccc1O	ROMK mod -6.8 | ROMK retest 0.044
CCOc1ccccc1-c1nnc(SCC(=O)Nc2ccccc2)o1	none
O=C(Nc1ccc2c(c1)nc1n2CCN(C2CCCCC2)C1)NC1CCCCC1	ROMK mod -3.1 (no result: KCC2 mod) | ROMK retest 0.042
Cc1cc(C(=O)N2CCN(Cc3ccccc3)CC2)on1	none (no result: ROMK mod)
